Screening results as filed in PubChem.
This is a sample that favours compounds with a hit; in the whole collection about 2.2% have one here.
proKLK7 act: activates the human kallikrein-7 zymogen | P49862 | 370,000 compounds, 0.9% hits | purified proKLK7, EDANS-DABCYL substrate fluorescence; 100% is mature enzyme control, 0% vehicle | activation, % at 7 µM;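 active means activation above the mean of all tested compounds plus 3 SD, computed per campaign excluding outliers beyond control limits, cut at about 13% in these data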
Target sequence (P49862 whole entry, looked up): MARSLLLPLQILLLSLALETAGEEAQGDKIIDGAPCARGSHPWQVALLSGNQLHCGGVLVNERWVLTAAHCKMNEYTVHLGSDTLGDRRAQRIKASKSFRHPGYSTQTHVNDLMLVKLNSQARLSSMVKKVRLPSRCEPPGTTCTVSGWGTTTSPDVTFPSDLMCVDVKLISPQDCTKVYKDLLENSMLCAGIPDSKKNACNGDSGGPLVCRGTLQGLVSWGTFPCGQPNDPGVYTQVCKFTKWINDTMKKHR
Tn6 DDE FP: inhibitors of Tn6 peptide binding to human fibrin DD(E). Fibrin DD(E) TRITC-Tn6 fluorescence polarization displacement. P02675. inhibition, % at 8.3 µM. 370,000 compounds, 0.21% hits;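 active means inhibition above a per-campaign cutoff: mean of compounds within control limits plus 3 SD, cut at about 15% in these data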;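 further: 0% = median of all compound wells on the plate and 100% = blocking peptide control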
Tn7 DDE FP: disrupts Tn7 cyclic peptide binding to fibrin D-Dimer-E complex; AID 720508; inhibition, % at 8.3 µM; P02675; FP displacement of FITC-Tn7 peptide from fibrin DD(E); 0% = median of compound wells per plate; 370,000 compounds, 0.13% hits;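 active means inhibition above the mean of compounds falling within the control limits plus 3 SD of them, cut at about 14% in these data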;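 further: 0% = plate median of compound wells and 100% = 10 µM Aha-Tn7 peptide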
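System: human fibrin DD(E); quantity: Fibrin-DD(E) at 2 µM final; also added: fluorescent Tn7 probe at 0.1 µM; compound dosing: single nominal test concentration of 8.3 µM per compound; schedule: 10 min preincubation, 3 h with tracer, room temperature; detection: fluorescence polarization of the labelled Tn7 tracer; repeats: one replicate per compound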
SKN-1 block: C. elegans SKN-1 inhibition; 360,000 compounds, 0.49% hits; inhibition, % at 21.8 µM; C. elegans VP596 Pgst-4::GFP/RFP ratio, acrylamide-induced, 24 h; AID 624304;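 active means interference check ratio from 0.5 to 1.5 plus GFP to RFP signal ratio inhibition reaching or exceeding a fixed threshold, cut at about 30% in these data, passing the limit was not always enough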
Neddyl block: cullin neddylation inhibition; TR-FRET cullin neddylation, biochemical; calls only at 25 µM; 360,000 compounds, 0.58% hits; AID 651699; in the data active means inhibition above about 36%
MT1-MMP act inh: MT1-MMP (human) activation inhibition. 360,000 compounds, 0.061% hits. GFP/RFP ratio change, % at 20 µM. HT1080 RFP-PRO-GFP cells, GFP/RFP ratio fluorescence, overnight; percent of plate control window, DMSO zero;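 active means GFP/RFP ratio change of at least 30% with cell ATP level not reduced by more than half and red fluorescence within 50% of control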
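Material: RFP-PRO-GFP reporter HT1080 cells. Dosing: single-point 20 µM compound, 1% DMSO. Controls: DMSO and RFP-L50D-GFP cell wells. Timing: cells overnight before dosing, compound overnight, 37 °C, 5% CO2. Measure: GFP/RFP fluorescence ratio.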
* = called active by the depositor.

How did O=C(NCc1ccccc1)[C@H]1CCCN1C(=O)[C@H]1CCCN1C(=O)c1cccs1 do in these assays?
proKLK7 act: 0; Tn6 DDE FP: 0; Tn7 DDE FP: 6

What do the screens show for `O=C(COC(=O)c1ccc(S(=O)(=O)N2CCOCC2)cc1)NCc1ccccc1`?
proKLK7 act: 0; Tn6 DDE FP: -7; Tn7 DDE FP: 0; SKN-1 block: -1; Neddyl block: inactive; MT1-MMP act inh: 0

What do the screens show for `Clc1cccc(/C=N/N2CCN(Cc3ccccc3)CC2)c1`?
proKLK7 act: 1; Tn6 DDE FP: -7; Tn7 DDE FP: -7; SKN-1 block: 44*; Neddyl block: inactive; MT1-MMP act inh: 10

Results for CN1C(=O)/C(=C/C=C2\SCCN2C)N(C)C1=S ?
proKLK7 act: 0; Tn6 DDE FP: 4; Tn7 DDE FP: -3; SKN-1 block: 47*; Neddyl block: inactive; MT1-MMP act inh: 26

What do the screens show for `Nc1cccc2cc(S(=O)(=O)O)ccc12`?
proKLK7 act: 7; Tn6 DDE FP: -2; Tn7 DDE FP: -2; SKN-1 block: 51*; Neddyl block: active; MT1-MMP act inh: 4

Results for CCOC(=O)c1c(C)[nH]c(O)c1C=Nc1ccc(C(F)(F)F)cc1 ?
proKLK7 act: 2; Tn6 DDE FP: -2; Tn7 DDE FP: 7; SKN-1 block: 60*; Neddyl block: inactive; MT1-MMP act inh: -53

What do the screens show for `CC(=O)NS(=O)(=O)c1cccnc1Nc1cccc(Cl)c1C`?
proKLK7 act: 0; Tn6 DDE FP: -5; Tn7 DDE FP: -7; SKN-1 block: 1; Neddyl block: inactive; MT1-MMP act inh: 2

What do the screens show for `C=CCNc1sc(C(=O)c2ccccc2)c(N)c1C#N`?
proKLK7 act: 1; Tn6 DDE FP: 7; Tn7 DDE FP: -3; SKN-1 block: 24; Neddyl block: inactive; MT1-MMP act inh: 4

What do the screens show for `Cc1cccc(N2CCN(C(=O)C3CC(=O)N(c4ccc5c(c4)OCCO5)C3)CC2C)c1` (stereo unspecified)?
proKLK7 act: 0; Tn6 DDE FP: -3; Tn7 DDE FP: 5; SKN-1 block: 12; Neddyl block: inactive; MT1-MMP act inh: 4

What do the screens show for `COc1ccc(C(CC(=O)N2CCCCC2)NC(=O)C(F)(F)F)cc1` (stereo unspecified)?
proKLK7 act: 0; Tn6 DDE FP: 5; Tn7 DDE FP: -5; SKN-1 block: 7; Neddyl block: inactive; MT1-MMP act inh: 1

Results for COCCNC(=O)c1ccc(-c2ccc(OC)cc2C)c2ccoc12 ?
proKLK7 act: -2; Tn6 DDE FP: -2; Tn7 DDE FP: -4; SKN-1 block: 36*; MT1-MMP act inh: 0

How did COC(=O)C1=CNC=C(C(=O)OC)C1c1cccc(OC)c1 do in these assays?
proKLK7 act: 6; Tn6 DDE FP: 9; Tn7 DDE FP: -4; SKN-1 block: -4; MT1-MMP act inh: -1

What do the screens show for `CC(=O)[C@@]1(O)Cc2c(O)c3c(c(O)c2[C@H](O[C@H]2C[C@H](N)[C@H](O)[C@H](C)O2)C1)C(=O)c1ccccc1C3=O`?
proKLK7 act: -1; Tn6 DDE FP: 198*; Tn7 DDE FP: 51*; SKN-1 block: 45; Neddyl block: inactive; MT1-MMP act inh: 12

What do the screens show for `O=C(NC1CCCN(Cc2ccc(Cl)cc2)C1)c1cnc2ccccn2c1=O` (stereo unspecified)?
proKLK7 act: 5; Tn6 DDE FP: -2; Tn7 DDE FP: -3; SKN-1 block: -3; Neddyl block: active; MT1-MMP act inh: 5

Results for O=C(C[C@H]1C[C@H](C(=O)N2CCOCC2)[C@@]2(CCC3CCCC3)c3[nH]c4cc(-c5ccco5)ccc4c3CCN2C1=O)NCc1ccco1 ?
proKLK7 act: -7; Tn6 DDE FP: -5; Tn7 DDE FP: 8; SKN-1 block: 36*; MT1-MMP act inh: -24

How did Cc1cc(C(=O)NC2CCCC2)c2ccccc2n1 do in these assays?
proKLK7 act: 0; Tn6 DDE FP: 10; Tn7 DDE FP: 3; SKN-1 block: 17; Neddyl block: inactive; MT1-MMP act inh: -2

Results for O=C(c1ccc(Cl)cc1)c1coc2ccc(O)cc12 ?
proKLK7 act: 0; Tn6 DDE FP: -6; Tn7 DDE FP: 2; SKN-1 block: -13; Neddyl block: inactive; MT1-MMP act inh: -8

What do the screens show for `COc1ccc(OC)c(/C=N/NC(=O)c2ccc(N(C)S(=O)(=O)c3ccccc3)cc2)c1`?
proKLK7 act: -6; Tn6 DDE FP: -3; Tn7 DDE FP: 4; SKN-1 block: 3; MT1-MMP act inh: 0

Results for O=C(/C=C/Nc1ccc(F)cc1)c1cccs1 ?
proKLK7 act: 0; Tn6 DDE FP: -2; Tn7 DDE FP: 8; SKN-1 block: 25; Neddyl block: inactive; MT1-MMP act inh: 3

Results for NS(=O)(=O)c1ccc(CCNC(=O)c2ccc3nc4ccc(Cl)cc4c(=O)n3c2)cc1 ?
proKLK7 act: 0; Tn6 DDE FP: -11; Tn7 DDE FP: -8; SKN-1 block: 7; Neddyl block: active; MT1-MMP act inh: 4

Results for CCN1C(=O)CC(N2CCC(C(=O)N3CCOCC3)CC2)C1=O (stereo unspecified) ?
proKLK7 act: 0; Tn6 DDE FP: 7; Tn7 DDE FP: 16*; SKN-1 block: 1; Neddyl block: inactive; MT1-MMP act inh: -5

What do the screens show for `O=C(O)c1ccc(Nc2ccc([N+](=O)[O-])c3nonc23)cc1`?
proKLK7 act: 0; Tn6 DDE FP: -5; Tn7 DDE FP: 3; SKN-1 block: 44*; Neddyl block: inactive; MT1-MMP act inh: -1

Results for CCc1ccccc1NC(=O)CNC(=O)c1cc(C2CC2)nc2c1cnn2C(C)C ?
proKLK7 act: 0; Tn6 DDE FP: 3; Tn7 DDE FP: 1; SKN-1 block: 10; Neddyl block: active; MT1-MMP act inh: 2

What do the screens show for `Cc1ccc(C2CC(c3cccs3)=NN2C(=O)CSC2=NCCS2)cc1` (stereo unspecified)?
proKLK7 act: -1; Tn6 DDE FP: -1; Tn7 DDE FP: 9; SKN-1 block: 13; MT1-MMP act inh: -5

What do the screens show for `COC(=O)CC(=O)CSc1nc2c(cc1C#N)CCC2`?
proKLK7 act: 8; Tn6 DDE FP: -6; Tn7 DDE FP: -2; SKN-1 block: -8; MT1-MMP act inh: -6

Results for CSc1ccc(-c2nnn(Cc3ccc(Br)cc3)n2)cc1 ?
proKLK7 act: 0; Tn6 DDE FP: 6; Tn7 DDE FP: 6; SKN-1 block: 36*; Neddyl block: inactive; MT1-MMP act inh: 0

What do the screens show for `COc1ccc(OC)c(/C=N\NC(=O)CSc2nnc(CCCc3ccc(OC)c(C)c3)o2)c1`?
proKLK7 act: -4; Tn6 DDE FP: -2; Tn7 DDE FP: -5; SKN-1 block: 2; Neddyl block: active; MT1-MMP act inh: 6
